HIV Env fusion – inhibitors of HIV-1 Env-driven cell-cell fusion, primary screen, HeLa-JRFL effector, CEM21 target cells, luciferase; inhibition, % at 12.3 µM; 360,000 compounds, 1.1% hits; AID 651610, 2012;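 active means mean replicate inhibition score of at least 50 and every replicate individually at or above 50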;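 further: 0% = plate neutral controls and 100% = maraviroc near 300 nM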
CFTR F508del cor – F508del CFTR correction, initial screen, CFBE line, single point; activity (quench increase), % at 7.58 µM; CFBE cells, YFP halide quenching; stimulated with forskolin plus potentiator P3; % fluorescence drop versus neutral controls; 350,000 compounds, 0.36% hits;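 active means mean added fluorescence quench of at least 8% versus neutral control, with both replicates also reaching 8%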;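 further: cells transiently co-express mutant CFTR-F508del with the halide-sensitive YFP; corrector assay measuring rescue of mutant channel to the surface after 24 h compound exposure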
Ecoli rRNA inh – reduced GFP signal of wild-type E. coli, primary screen, bacterial rRNA inhibitor project, GFP/RFP fluorescence, OD600, single point. E. coli WT GFP vs humanized-ribosome RFP mutants, 24 h; hits give low values; DMSO median 0, no signal -100. GFP signal change (wild-type ribosome), % (test concentration not listed). 350,000 compounds, 1.6% hits;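 active means significant combined selectivity score with lowered wild-type GFP, culture density cut under 30%, mutant RFP and density less affected; inactive means any of these conditions unmet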
miR122 inh – miR-122 Renilla sensor signal increase in Huh7, primary screen, miR-122 inhibitor project, cell-based, single point, plate reader; Huh7 miR-122 Renilla luciferase sensor, 48 h; neutral wells = 0, positive control = 100; activation (reporter increase), % at 12.5 µM; 340,000 compounds, 0.3% hits;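 active means mean replicate activation score at least 90 and every replicate individually at or above 90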;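 further: higher luciferase means less miR-122 activity so hits act as miR-122 inhibitors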
Cneo AK release – Cryptococcus neoformans cell lysis inducers, primary screen, AK release luminescence, single concentration; 360,000 compounds, 0.2% hits; lysis activity, % at 15 µM; C. neoformans lysis, adenylate kinase release luminescence, 4 h; normalised: neutral wells 0, clomiphene wells 100;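 active means mean lysis activity across replicates of at least 80%, whatever share of replicates individually reach that level; inactive means mean lysis activity below 80%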
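Assay system: Cryptococcus neoformans yeast cells / Dosing: single-point compound dose / Timing: 4 h at 37 °C static, read 1 h later / Measured by: luminescence of released adenylate kinase using an AK detection reagent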
INS-1E GSIS act – GLuc luminescence reporter in INS-1E cells, primary screen for activators of glucose-dependent secretion of insulin. INS-1E GLuc reporter insulin secretion, 2-3 h. activation, % at 16.6 µM. 370,000 compounds, 0.61% hits;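 active means lowest replicate activation of at least 40%, so every replicate reaches that level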;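 further: 0% = median of neutral control wells and 100% = median of IBMX positive control wells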
An asterisk follows results filed as active; . = not tested or not shown; ! = repeats disagree; [ ] = remark or other dose. Sampled rows, rich in hits. Any-hit rate of the full collection: about 3.1%.

SMILES | HIV Env fusion | CFTR F508del cor | Ecoli rRNA inh | miR122 inh | Cneo AK release | INS-1E GSIS act
c1ccc(CNc2c3ccccc3nc3ccccc23)cc1 | -117.7 | 10.9* | -14.2 | . | -0.5 | -6.4
Cn1nc(C(F)(F)F)c(-c2cccc(C(F)(F)F)c2)c1NC(=O)Nc1ccc(F)cc1 | 0.5 | 3.9 | -28.0* | 5.3 | 5.2 | -9.3
CC(C)Nc1nnc(SCC(=O)Nc2ccc3c(c2)C(=O)c2ccccc2C3=O)s1 | . | . | . | 2.8 | 0.8 | -29.6
CO[C@H]1O[C@H](CO)[C@@H](OC(=O)Nc2ccccc2)[C@H](OC(=O)Nc2ccc3c(c2)OCO3)[C@@H]1OC(=O)Nc1ccc2c(c1)OCO2 | -4.1[16.7 µM] | -1.4 | . | . | 99.7* | .
COc1ccc(CCNC(=O)COC(=O)Cn2cnc3ccccc3c2=O)cc1 | -33.4 | -2.8 | -0.7 | 186.4* | 2.9 | .
O=[N+]([O-])c1ccc(C[n+]2cc(-c3ccccc3)n3c2CCCCC3)cc1 | 0.7 | 0.6 | 12.3 | 6.3 | . | 12.5
CN(C)CCCn1c2c3ccccc3ccc2c2oc(=O)c3ccccc3c21 | . | 7.1 | 68.8 | -15.3 | . | 79.8*
O=C([C@H]1[C@H](CO)[C@H]2Cn3c(ccc(-c4ccccc4F)c3=O)[C@@H]1N2C(=O)C1CCC1)N1CCOCC1 | . | -0.2 | 1.7 | -4.2[16.7 µM] | -5.9 | 11.1
CCOC(=O)Cc1csc(NC(=O)c2cc3ccccc3o2)n1 | -6.9 | -2.3 | -19.2* | . | . | -5.2
COC(=O)c1c(C)[nH]c(C(=O)OCC(=O)c2ccc(C)s2)c1C | -5.8 | -3.3 | -19.9* | 3.3 | 1.3 | .
C[C@@H]1O[C@H](C2CCCC2)CC2=C1C(=O)OC(C)(C)O2 | 11.0 | -2.1 | 17.1 | . | . | 59.5*
CN(C)C(=O)C[C@H]1CC[C@H]2[C@@H](COc3ccc(NC(=O)Nc4cccc(Cl)c4)cc3C(=O)N2C)O1 | . | 0.7 | -1.6 | 36.7[16.7 µM] | -1.8 | -7.8
FC(F)(F)CN1C[C@@H]2C(c3ccc(Br)cc3)[C@H](C1)N2CC(F)(F)F (some centres undefined) | . | . | 0.8 | . | . | -8.6
COc1ccc(NC(=O)c2sc3nc(N4CCOCC4)c4c(c3c2N)CC(C)(C)OC4)c(OC)c1 | -11.1 | -0.5 | 10.6 | 0.9 | -0.2 | 127.2*
COc1ccc(CN(C)C[C@H]2Oc3ccc(NS(=O)(=O)c4ccccc4)cc3CC(=O)N([C@@H](C)CO)C[C@H]2C)cc1 | -2.0[16.7 µM] | 0.8 | 0.8 | 3.7[16.7 µM] | -2.9 | 6.8
Cc1ccc(-n2c(C)c([N+](=O)[O-])c3ccc(O)c(CN(C)C)c32)cc1 | 62.5* | . | . | 8.5 | 6.7 | .
O=C(C1CC1)N1CC(=O)N2[C@H](CO)[C@@H](c3ccc(Br)cc3)[C@H]2C1 | . | 0.6 | 0.4 | . | . | -6.5
COc1ccccc1NS(=O)(=O)c1cc(-c2cnc(C3CC3)o2)ccc1C | 17.9 | 8.3* | -28.7 | . | -1.7 | 4.4
CC[C@]12c3[nH]c4ccc(OC)cc4c3CCN1C(=O)C(CC(=O)NCC13CC4CC(CC(C4)C1)C3)C[C@@H]2C(=O)N1CCN(C(=O)C2CC2)CC1 (some centres undefined) | 69.9* | -0.5 | 4.2 | -1.2 | 2.2 | .
O=C(NCCc1ccc(F)cc1)c1cc([N+](=O)[O-])ccc1N1CCOCC1 | -15.9 | 2.2 | 4.3 | -1.2 | -1.9 | -10.6
CC(C)NC(=O)Nc1cccc2c1O[C@H](CN(C)S(=O)(=O)c1ccc(Cl)cc1)[C@H](C)CN([C@H](C)CO)C2=O | . | -0.4 | -8.6 | 6.5[16.7 µM] | -1.8 | -3.4
COc1ccc(C#Cc2ccc([C@@H]3[C@@H](CO)N4CCCCN(Cc5ccccc5F)C[C@@H]34)cc2)cc1 | . | -4.7 | -34.7 | -0.8[16.7 µM] | 4.1 | 95.3*
O=C(NCc1ccc(Cl)cc1)c1n[nH]c([N+](=O)[O-])c1Cl | 17.8 | -5.2 | -14.8* | . | . | -18.8
c1ccc(CCn2cccc2)nc1 | 59.2* | 1.2 | 13.5 | -7.7 | -0.3 | -3.8
C[C@H](CO)N1C[C@H](C)[C@H](CN(C)Cc2ccccc2)Oc2cc(-c3ccccc3)ccc2S1(=O)=O | 79.4*[16.7 µM] | 0.4 | -0.7 | -3.7[16.7 µM] | . | -25.7
SMILES | HIV Env fusion | CFTR F508del cor | Ecoli rRNA inh | miR122 inh | Cneo AK release | INS-1E GSIS act
COc1ccc(/C=C/C(=O)Nc2cc(S(=O)(=O)N3CCOCC3)ccc2N2CCCC2)cc1OC | 3.3 | 5.0 | -21.6* | . | . | 15.3
CCNS(=O)(=O)c1ccc(NS(=O)(=O)c2cc(C)ccc2C)cc1 | . | . | . | 113.5* | 1.1 | .
CCOc1ccc(NC(=S)N2CCC(C(=O)c3ccc(OC)cc3)CC2)cc1 | -2.3 | 0.6 | -13.5* | 3.1 | 2.5 | -34.1
C#Cc1ccc([C@@H]2C=C(C(=O)N3CCCCCCC3)O[C@H](OCC)[C@H]2CCCO)cc1 | 25.4[16.7 µM] | 1.0 | . | . | 0.1 | .
Cc1ccc(S(=O)(=O)Nc2ccc3c(c2)CC(=O)N([C@H](C)CO)C[C@@H](C)[C@H](CN(C)C(=O)Nc2cccc4ccccc24)O3)cc1 | 11.2[16.7 µM] | 1.2 | -0.5 | -6.8[16.7 µM] | 0.5 | -4.9
Cc1nc(Nc2ccc(S(N)(=O)=O)cc2)sc1C(=O)Nc1ccccc1 | -29.9 | 0.4 | -35.1* | . | . | -15.8
Cc1cc(CNC(=O)c2cc(Br)ccc2Cl)nn1C | -51.9 | . | . | 2.1 | -3.3 | -4.3
C[C@H]1CCCCO[C@H](CN(C)Cc2ccc(C(=O)O)cc2)[C@@H](C)CN([C@@H](C)CO)C(=O)c2cc(NC(=O)CCC(F)(F)F)ccc2O1 | -1.8[16.7 µM] | 1.6 | 3.0 | 7.8[16.7 µM] | -1.6 | 1.0
Cc1ccc(O)c(CP(=O)(c2ccccc2)c2ccccc2)c1 | 2.0 | 3.5 | -6.0 | 9.7 | 1.0 | 44.4*
Cc1cccc(-c2ccc([C@@H]3[C@H]4CN(S(=O)(=O)c5cn(C)cn5)CCCCN4[C@H]3CO)cc2)c1 | . | 0.3 | -45.2 | 27.0[16.7 µM] | -4.6 | 24.6
Cc1cc2c3c([nH]c2cc1S(=O)(=O)N1CCC2(CC1)OCCO2)CC(C)(C)CC3=O | -0.3 | -0.4 | -8.2 | 9.5 | -1.0 | -4.4
C[C@H](CO)N1C[C@H](C)[C@H](CN(C)S(=O)(=O)c2ccc(F)cc2)Oc2ccc(NC(=O)C3CC3)cc2CC1=O | 20.6[16.7 µM] | 0.4 | -2.4 | -2.6[16.7 µM] | 8.6 | 1.8
CC(/C=C1\SC(=S)N(C(C(=O)O)c2ccccc2)C1=O)=C\c1ccccc1 (centres undefined) | -47.6 | -2.0 | -26.6* | . | . | 21.2
Cc1ccc(NCc2nnc(SCC(N)=O)o2)c(C)c1 | 1.5 | 0.5 | 14.2 | . | . | -6.2
CSCC[C@H](NC(=O)N1CCn2c1nc1ccccc12)C(=O)N1CCCCC1 | -8.6 | 0.1 | -17.1* | 4.9 | -1.6 | -6.9
COC(=O)c1c(NC(=O)COC(=O)c2ccccn2)sc(C)c1C | -2.7 | 1.4 | 1.4 | -2.2 | -1.0 | 10.6
CCOCC(=O)Nc1c(C(=O)OCC)oc2ccccc12 | -15.4 | . | . | -1.9 | 4.6 | 44.3*
CC(=O)c1ccc(OCc2cn(CC(=O)c3ccc(O)cc3)nn2)c(C)c1 | -139.2 | -5.8 | -30.7* | -0.5 | -1.5 | -13.5
O=[N+]([O-])c1ccc(C(O)CN2CCN(Cc3ccccc3)CC2)cc1 (centres undefined) | 3.4 | -1.6 | -3.4 | -3.3 | -2.5 | 19.4
COc1ccc2c3c([nH]c2c1)[C@H](CO)N(C(=O)CC1CC1)CC31CN(Cc2ccncc2)C1 | . | 2.3 | -3.1 | . | . | 4.7
O=C(NC(=S)Nc1cc([N+](=O)[O-])ccc1O)c1ccc2c(c1)OCO2 | . | 3.3 | -27.0 | . | -1.5 | -7.1
